Results: ChEMBL document CHEMBL1126244, “HIV-1 protease inhibitors based on hydroxyethylene dipeptide isosteres: an investigation into the role of the P1' side chain on structure-activity” (J Med Chem, 1992)
≈ marks a conversion by molar mass, not a printed value.

Key:
[1] = target: Human immunodeficiency virus type 1 protease (Human immunodeficiency virus 1, UniProt Q72874); assay: Inhibition of HIV-1 protease
[2] = system: Human immunodeficiency virus 1; assay: Ex vivo antiviral activity in H9 T-lymphoid cells infected with HIV-1(IIIB).; format: functional; conditions: read-out: MIC100
How it was run: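 Human H9 T-lymphoid cells acutely infected with HIV-1 IIIB isolate, MOI 0.01; compound added in DMSO at time of infection, refreshed every 2–3 days when culture sampled and half the medium replaced. Spread read by indirect immunofluorescence (anti-HIV-1 human serum primary antibody) at 14 days; MIC100 = minimum concentration completely preventing spread of infection through the culture, in nM.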

Row | SMILES | IC50 [1] [nM] | MIC [2] [µM]
1 | CC(C)(C)OC(=O)N[C@@H](Cc1ccccc1)[C@@H](O)C[C@@H](C/C=C/c1ccccc1)C(=O)N[C@H]1c2ccccc2C[C@H]1O | 0.23 | 0.4 (≈ 0.228 µg/mL)
2 | Cc1ccc(C[C@H](C[C@H](O)[C@H](Cc2ccccc2)NC(=O)OC(C)(C)C)C(=O)N[C@H]2c3ccccc3C[C@H]2O)cc1 | 0.29 | 0.2 (≈ 0.112 µg/mL)
3 | CC(C)C[C@H](NC(=O)[C@H](Cc1ccccc1)C[C@H](O)[C@H](Cc1ccccc1)NC(=O)OC(C)(C)C)C(=O)N[C@@H](Cc1ccccc1)C(N)=O | 0.42 | 3 (≈ 2.02 µg/mL)
4 | CC(C)C[C@H](NC(=O)[C@H](CCCc1ccccc1)C[C@H](O)[C@H](Cc1ccccc1)NC(=O)OC(C)(C)C)C(=O)N[C@@H](Cc1ccccc1)C(N)=O | 0.36 | –
5 | CC(C)(C)OC(=O)N[C@@H](Cc1ccccc1)[C@@H](O)C[C@@H](Cc1ccc(CCO)cc1)C(=O)N[C@H]1c2ccccc2C[C@H]1O | 0.16 | 0.05 (≈ 0.0294 µg/mL)
6 | CC(C)C[C@H](NC(=O)[C@H](Cc1cccc2ccccc12)C[C@H](O)[C@H](Cc1ccccc1)NC(=O)OC(C)(C)C)C(=O)N[C@@H](Cc1ccccc1)C(N)=O | 1.2 | –
7 | CSc1ccc(C[C@H](C[C@H](O)[C@H](Cc2ccccc2)NC(=O)OC(C)(C)C)C(=O)N[C@H]2c3ccccc3C[C@H]2O)cc1 | 0.22 | –
8 | CC(C)(C)OC(=O)N[C@@H](Cc1ccccc1)[C@@H](O)C[C@@H](Cc1ccc(S(C)(=O)=O)cc1)C(=O)N[C@H]1c2ccccc2C[C@H]1O | 0.17 | –
9 | CC(C)(C)OC(=O)N[C@@H](Cc1ccccc1)[C@@H](O)C[C@@H](C/C=C/c1ccc(O)cc1)C(=O)N[C@H]1c2ccccc2C[C@H]1O | 0.17 | 0.2 (≈ 0.117 µg/mL)
10 | CC(C)(C)OC(=O)N[C@@H](Cc1ccccc1)[C@@H](O)C[C@@H](Cc1ccc(CN2CCOCC2)cc1)C(=O)N[C@H]1c2ccccc2C[C@H]1O | 1.15 | 0.1 (≈ 0.0644 µg/mL)
11 | CC(C)(C)OC(=O)N[C@@H](Cc1ccccc1)[C@@H](O)C[C@@H](Cc1ccc([N+](=O)[O-])cc1)C(=O)N[C@H]1c2ccccc2C[C@H]1O | 0.27 | –
12 | CC(C)(C)OC(=O)N[C@@H](Cc1ccccc1)[C@@H](O)C[C@@H](C/C=C/c1ccc(OCCN2CCOCC2)cc1)C(=O)N[C@H]1c2ccccc2C[C@H]1O | – | 0.05 (≈ 0.035 µg/mL)
13 | CC(C)(C)OC(=O)N[C@@H](Cc1ccccc1)[C@@H](O)C[C@@H](Cc1ccccc1)C(=O)N[C@H]1c2ccccc2C[C@H]1O | 0.23 | 0.4 (≈ 0.218 µg/mL)
14 | CC(C)(C)OC(=O)N[C@@H](Cc1ccccc1)[C@@H](O)C[C@@H](Cc1ccc(F)cc1)C(=O)N[C@H]1c2ccccc2C[C@H]1O | 0.44 | –
15 | CC(C)(C)OC(=O)N[C@@H](Cc1ccccc1)[C@@H](O)C[C@@H](Cc1ccc(C(F)(F)F)cc1)C(=O)N[C@H]1c2ccccc2C[C@H]1O | 0.26 | –
16 | CC(C)(C)OC(=O)N[C@@H](Cc1ccccc1)[C@@H](O)C[C@@H](Cc1ccc(N)cc1)C(=O)N[C@H]1c2ccccc2C[C@H]1O | 0.31 | 0.2 (≈ 0.112 µg/mL)
17 | CC(C)(C)OC(=O)N[C@@H](Cc1ccccc1)[C@@H](O)C[C@@H](Cc1ccc(I)cc1)C(=O)N[C@H]1c2ccccc2C[C@H]1O | 0.72 | –
18 | COCCOCOCCc1ccc(C[C@H](C[C@H](O)[C@H](Cc2ccccc2)NC(=O)OC(C)(C)C)C(=O)N[C@H]2c3ccccc3C[C@H]2O)cc1 | 0.13 | 0.1 (≈ 0.0677 µg/mL)
19 | CC(C)(C)OC(=O)N[C@@H](Cc1ccccc1)[C@@H](O)C[C@@H](Cc1cccc(O)c1)C(=O)N[C@H]1c2ccccc2C[C@H]1O | 0.21 | –
20 | COC(CCc1ccc(C[C@H](C[C@H](O)[C@H](Cc2ccccc2)NC(=O)OC(C)(C)C)C(=O)N[C@H]2c3ccccc3C[C@H]2O)cc1)OC | 0.08 | –

Row | SMILES | IC50 [1] [nM] | MIC [2] [µM]
21 | C[C@H](C[C@H](O)[C@H](Cc1ccccc1)NC(=O)OC(C)(C)C)C(=O)N[C@H]1c2ccccc2C[C@H]1O | 62.7 | –
22 | CC(C)(C)OC(=O)N[C@@H](Cc1ccccc1)[C@@H](O)C[C@@H](Cc1ccc(C(C)(C)C)cc1)C(=O)N[C@H]1c2ccccc2C[C@H]1O | 0.27 | 0.2 (≈ 0.12 µg/mL)
23 | CC[C@H](C[C@H](O)[C@H](Cc1ccccc1)NC(=O)OC(C)(C)C)C(=O)N[C@H]1c2ccccc2C[C@H]1O | 34.7 | –
24 | CC(C)(C)OC(=O)N[C@@H](Cc1ccccc1)[C@@H](O)C[C@@H](Cc1ccc(O)cc1)C(=O)N[C@H]1c2ccccc2C[C@H]1O | – | 0.05 (≈ 0.028 µg/mL)
25 | CC(C)C[C@H](NC(=O)[C@H](Cc1ccc(-c2ccccc2)cc1)C[C@H](O)[C@H](Cc1ccccc1)NC(=O)OC(C)(C)C)C(=O)N[C@@H](Cc1ccccc1)C(N)=O | 0.43 | –
26 | COCCN(CCCc1ccc(C[C@H](C[C@H](O)[C@H](Cc2ccccc2)NC(=O)OC(C)(C)C)C(=O)N[C@H]2c3ccccc3C[C@H]2O)cc1)CCOC | 0.59 | 0.2 (≈ 0.144 µg/mL)
27 | CN(C)CCCc1ccc(C[C@H](C[C@H](O)[C@H](Cc2ccccc2)NC(=O)OC(C)(C)C)C(=O)N[C@H]2c3ccccc3C[C@H]2O)cc1 | 0.6 | –
28 | CC(C)(C)OC(=O)N[C@@H](Cc1ccccc1)[C@@H](O)C[C@@H](Cc1ccc(CCC[N+](C)(C)C)cc1)C(=O)N[C@H]1c2ccccc2C[C@H]1O | 0.91 | 0.1
29 | CC(C)(C)OC(=O)N[C@@H](Cc1ccccc1)[C@@H](O)C[C@@H](Cc1ccc(CCCO)cc1)C(=O)N[C@H]1c2ccccc2C[C@H]1O | 0.1 | 0.05 (≈ 0.0301 µg/mL)
30 | CC(C)(C)OC(=O)N[C@@H](Cc1ccccc1)[C@@H](O)C[C@@H](Cc1ccc(CCCN2CCSCC2)cc1)C(=O)N[C@H]1c2ccccc2C[C@H]1O | 1 | –
31 | CC(C)C[C@H](NC(=O)[C@H](C)C[C@H](O)[C@H](Cc1ccccc1)NC(=O)OC(C)(C)C)C(=O)N[C@@H](Cc1ccccc1)C(N)=O | 6 | –
32 | CN(C)Cc1ccc(C[C@H](C[C@H](O)[C@H](Cc2ccccc2)NC(=O)OC(C)(C)C)C(=O)N[C@H]2c3ccccc3C[C@H]2O)cc1 | 1.4 | –
33 | CC(C)(C)OC(=O)N[C@@H](Cc1ccccc1)[C@@H](O)C[C@@H](Cc1ccc(CO)cc1)C(=O)N[C@H]1c2ccccc2C[C@H]1O | 0.17 | –
34 | C[S+]([O-])c1ccc(C[C@H](C[C@H](O)[C@H](Cc2ccccc2)NC(=O)OC(C)(C)C)C(=O)N[C@H]2c3ccccc3C[C@H]2O)cc1 (stereo partly specified) | 0.51 | –
35 | CC(C)C[C@H](NC(=O)[C@H](C/C=C/c1ccccc1)C[C@H](O)[C@H](Cc1ccccc1)NC(=O)OC(C)(C)C)C(=O)N[C@@H](Cc1ccccc1)C(N)=O | 0.23 | 6 (≈ 4.19 µg/mL)
36 | CC(C)(C)OC(=O)N[C@@H](Cc1ccccc1)[C@@H](O)C[C@@H](Cc1c(F)c(F)c(F)c(F)c1F)C(=O)N[C@H]1c2ccccc2C[C@H]1O | 0.6 | –
37 | CC(C)(C)OC(=O)N[C@@H](Cc1ccccc1)[C@@H](O)C[C@@H](CCc1cnc2ccccc2n1)C(=O)N[C@H]1c2ccccc2C[C@H]1O | 0.17 | –
38 | CCCCCCCCCCCCCCC[C@H](C[C@H](O)[C@H](Cc1ccccc1)NC(=O)OC(C)(C)C)C(=O)N[C@H]1c2ccccc2C[C@H]1O | > 3000 | –
39 | CC(C)(C)OC(=O)N[C@@H](Cc1ccccc1)[C@@H](O)C[C@@H](Cc1ccc(CCCN2CCOCC2)cc1)C(=O)N[C@H]1c2ccccc2C[C@H]1O | 0.43 | 0.2 (≈ 0.134 µg/mL)
40 | COCCOCOCCCc1ccc(C[C@H](C[C@H](O)[C@H](Cc2ccccc2)NC(=O)OC(C)(C)C)C(=O)N[C@H]2c3ccccc3C[C@H]2O)cc1 | 0.07 | 0.05 (≈ 0.0345 µg/mL)
